High-throughput results (PubChem BioAssay)
KCNQ1 block = inhibitors of human KCNQ1 channel, primary screen, cell-based, thallium flux, high-throughput | B-score at 10 µM | CHO-K1 KCNQ1, FluxOR thallium flux fluorescence; hits give high values | Potassium voltage-gated channel subfamily KQT member 1 (Homo sapiens), P51787 | actives 1.3% (n = 310,000);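 active = compounds whose thallium flux B-score, printed positive for inhibition, exceeds three library SD while starting fluorescence stays within three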;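 also: channel opened by potassium depolarization with thallium stimulus after 20 min compound exposure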
hERG protect = hERG rescue from dofetilide block, primary screen, cell-based, CHO-hERG, FluxOR thallium flux, dofetilide IC70 | dofetilide IC70 present | activation (rescue from dofetilide block), less the hit threshold, % at 10 µM | actives 0.51% (n = 310,000) | Voltage-gated inwardly rectifying potassium channel KCNH2 (Homo sapiens), Q12809;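 active = activation above the mean of controls blocked by dofetilide plus 5 SD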;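 also: thallium influx through hERG after potassium depolarization seen as dye fluorescence rise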
KCNK3 block = human KCNK3 channel inhibitors, primary screen, CHO cells, FluxOR thallium flux, B-score; actives 0.84% (n = 340,000); B-score at 10 µM; AID 602410, 2012; FluxOR fluorescence; hits give low values; Potassium channel subfamily K member 3 (Homo sapiens), O14649;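 active = B-score under library mean minus 4 SD, starting fluorescence ratio at most library mean plus 5 SD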;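 also: more negative B-score means stronger inhibition of thallium flux through KCNK3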
KCNQ1 pot = potentiators or activators of KCNQ1 channel, primary screen, cell-based, thallium flux, high-throughput. CHO-K1 KCNQ1, thallium flux FluxOR fluorescence; hits give high values. B-score at 10 µM. actives 0.35% (n = 310,000). AID 2648, 2010;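 active = fluorescence ratio B-score, a plate-corrected score, at least three library SD, with initial intensity B-score within 5 SD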
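Assay system: stable KCNQ1 CHO-K1 line; medium: assay buffer, equal DMSO in all wells; timing: 90 min dye loading and 20 min compound exposure, both at room temperature; technique: kinetic FluxOR thallium fluorescence, 10-s 1-Hz baseline, 110-s post-stimulus read; read-out basis: B score of baseline-normalized fluorescence ratio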
KCNK9 block = KCNK9 potassium channel inhibitors, primary screen, HEK293 cells, thallium flux; Potassium channel subfamily K member 9 (Homo sapiens), Q9NPC2; AID 488922, 2010; B-score at 10 µM; FluxOR thallium flux fluorescence; hits give low values; actives 1.2% (n = 310,000);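 active = ratio B-score over 3 SD below the library mean, with starting fluorescence within 5 SD of its mean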;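 also: negative B-score means less thallium flux so channel inhibition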
Target sequence (Q9NPC2 whole entry, looked up): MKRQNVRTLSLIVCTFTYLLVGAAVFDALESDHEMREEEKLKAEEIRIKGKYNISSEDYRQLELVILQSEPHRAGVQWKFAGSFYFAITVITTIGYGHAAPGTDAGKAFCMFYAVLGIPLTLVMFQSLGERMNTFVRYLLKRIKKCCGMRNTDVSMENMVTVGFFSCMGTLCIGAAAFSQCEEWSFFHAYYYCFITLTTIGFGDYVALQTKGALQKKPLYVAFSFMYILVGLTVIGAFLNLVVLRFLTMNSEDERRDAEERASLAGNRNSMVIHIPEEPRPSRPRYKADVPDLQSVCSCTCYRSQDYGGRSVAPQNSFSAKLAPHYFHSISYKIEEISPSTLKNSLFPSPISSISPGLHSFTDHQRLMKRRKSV
KCNK9 block conf = KCNK9 potassium channel inhibitors, confirmation, HEK293 cells, thallium flux, duplicate; shares compounds with KCNK9 block; AID 492992, 2010; actives 43% (n = 4,900); FluxOR thallium flux fluorescence; inhibition, % at 10 µM;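 active = thallium signal inhibited by more than 5 SD of the compound-free buffer control wells, on both duplicate plates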;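 also: 0% = assay buffer control wells without compound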
Kir21 sel = mouse Kir2.1 channel inhibition, confirmation, selectivity assay for KCNK9 modulator project, cell-based, HEK293, thallium flux; shares compounds with KCNK9 block; actives 4% (n = 4,900); inhibition, % at 10 µM; AID 492993, 2010; Kir2.1 cells, FluxOR thallium flux fluorescence;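 active = thallium signal drop more than 5 SD beyond the mean of the no-compound control wells, seen in both duplicate plates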;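 also: signal is fluorescence rise after thallium addition divided by baseline fluorescence; plate controls were assay buffer only for no effect and full block by chlorpromazine control for full effect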
HEK293 Tl ctr = thallium flux in non-induced HEK293 cells, confirmation, counter-screen for KCNK9 inhibitor project, cell-based, second counter screen, non-induced KCNK9-HEK293 | shares compounds with KCNK9 block | FluxOR thallium flux | inhibition, % at 10 µM | actives 40% (n = 4,900);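 active = thallium signal drop beyond 5 SD of the untreated control mean, on both duplicate plates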;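 also: plate controls were buffer only IC0 wells for no effect and SID17386958 at its maximal inhibitory level for full effect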
KCNK3 confirm = retest of human KCNK3 channel inhibitors, confirmation, CHO cells, FluxOR thallium flux, triplicate; shares compounds with KCNK3 block; FluxOR fluorescence; 0% buffer, 100% carvedilol maximal block; ratio percent of control, % at 10 µM; actives 99% (n = 2,400);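 active = ratio percent of control, averaged over triplicates, above buffer control mean plus 5 SD, cut at about 64% in these data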;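 also: ratio is the fluorescence rise from min to max over baseline after thallium stimulus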
KCNK3 noninduced = thallium flux inhibition in non-induced cells, primary screen, counter-screen for KCNK3 inhibitor project, cell-based, non-induced KCNK3 line, FluxOR thallium, triplicate; shares compounds with KCNK3 block; non-induced KCNK3 parental cells; hits give low values; thallium flux ratio (lower = more inhibition) at 10 µM; actives 40% (n = 2,400);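 active = thallium flux ratio, averaged over three wells, more than 5 SD below the buffer control mean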;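 also: host cells are CHO cells without KCNK3 induction; ratio is peak minus trough fluorescence over baseline then normalized to buffer controls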
An asterisk follows results filed as active; i = inactive; x = no result shown. Sampled rows, rich in hits. Any-hit rate of the full collection: about 3.1%.

SMILES	KCNQ1 block	hERG protect	KCNK3 block	KCNQ1 pot	KCNK9 block	KCNK9 block conf	Kir21 sel	HEK293 Tl ctr	KCNK3 confirm	KCNK3 noninduced
COc1ccc(-c2c(-c3cc(OC)cc(OC)c3)n(C)c3ccc(-c4cc(F)cc(OC)c4)cc23)cc1	x	x	i	x	x	x	x	x	x	x
COc1ccc(OCC(=O)Nc2cccc(OC)c2)cc1	i	-8.1	i	i	i	x	x	x	x	x
CCn1ncc([N+](=O)[O-])c1C(=O)Nc1ccc(C)c(C)c1	i	-1.8	i	i	i	x	x	x	x	x
COc1ccc(OCCSc2nnc(C)n2-c2ccccc2)cc1	i	-6.3	i	i	i	i	i	i	x	x
Cn1c(SCc2nc(-c3ccc(Cl)cc3)no2)nnc1-c1ccccc1	i	-10.3	i	i	i	x	x	x	x	x
CCOC(=O)c1cc(-c2ccccc2)sc1NC(=O)CSc1nnnn1C	i	-6.7	-10.6*	i	-9.62*	54.0%*	i	32.0%*	104.3*	i
O=C1c2ccccc2C(Nc2ccc(Cl)cn2)N1c1ccccn1 (centres undefined)	i	-8.4	i	i	-9.75*	37.0%*	i	i	x	x
CCn1c(SCCOc2ccc(Cl)cc2)nnc1-c1cccs1	i	-11.2	i	i	i	i	i	i	x	x
CN(C)S(=O)(=O)c1ccc(C(=O)Nc2nnc(-c3ccc4c(c3)CCCC4)o2)cc1	i	-17.7	i	i	i	i	i	i	x	x
CC1(C)Cc2cccc(Oc3cc(NN4CCCCC4)c([N+](=O)[O-])cc3[N+](=O)[O-])c2O1	6*	-7.3	-11.7*	i	-14.4*	56.5%*	i	40.5%*	87.7*	i
CCN(c1ccc(OC)cc1)S(=O)(=O)c1cc(-c2cc(C)no2)ccc1C(C)C	i	-8.3	-9.23*	i	-16.1*	59.5%*	i	38.5%*	121.0*	0.136*
Cc1cccc2cc(CN(Cc3cccs3)Cc3nnnn3Cc3ccccc3)c(=O)[nH]c12	i	-3.4	-11.2*	i	-13*	29.0%*	i	28.5%*	88.3*	i
Cc1cc(C)c(S(=O)(=O)N2CCCCC2)c(C)c1N(C)S(=O)(=O)c1ccccc1	i	-4.6	-8.76*	i	i	i	i	i	97.0*	0.157*
COc1cccc(OC)c1C(=O)Nc1cccc(-c2nc3ccccc3[nH]2)c1	i	-5.9	-9.9*	i	-12.7*	40.0%*	i	i	133.3*	0.117*
CCCn1c(SCC#N)nc2c(c1=O)C1(CCCC1)Cc1ccccc1-2	i	-3.8	-10.1*	i	-9.92*	51.5%*	i	29.0%*	95.3*	i
CCOC(=O)N1CCC(NC(=O)c2cc(COc3ccccc3SC)on2)CC1	i	-10.2	i	i	i	x	x	x	x	x
CC(C)CN(Cc1cc(=O)oc2cc(-c3ccccc3)c(O)cc12)CC(C)C	11*	-21.8	i	i	-10.3*	53.0%*	i	27.0%*	145.7*	0.088*
Cc1ccc(C(=O)CCCn2nnc(-c3cccnc3)n2)cc1C	i	-5.1	i	i	i	i	i	i	x	x
COC(=O)c1sc(-c2cccs2)cc1N	i	-2.7	i	i	i	x	x	x	x	x
O=C(CC(Nc1ccccc1Cl)C(=O)OCC(=O)c1cccs1)c1ccccc1 (centres undefined)	i	-9.5	i	i	-9.39*	41.5%*	i	27.5%*	x	x
CCCCCCNC(=O)CC(c1ccccc1)c1cc(Br)ccc1O (centres undefined)	i	-10.1	-9.84*	i	-11*	51.0%*	i	31.5%*	118.7*	0.148*
COc1ccccc1NC(=O)NNC(=O)c1ccncc1	x	x	i	x	x	x	x	x	x	x
NS(=O)(=O)c1ccc(CCNC(=O)c2cnc(Cl)c(Cl)c2)cc1	i	-7.2	i	i	i	x	x	x	x	x
COc1ccccc1NC(=O)CN1CCCCCC1	i	-3.4	i	i	i	x	x	x	x	x
c1ccc(-n2nnnc2SCCCSc2nc3ccccc3s2)cc1	i	-13.4	-9.88*	i	-15.4*	62.5%*	i	46.0%*	103.3*	i
SMILES	KCNQ1 block	hERG protect	KCNK3 block	KCNQ1 pot	KCNK9 block	KCNK9 block conf	Kir21 sel	HEK293 Tl ctr	KCNK3 confirm	KCNK3 noninduced
CC1(C)Oc2ccc3ccc(=O)oc3c2/C(=C/Nc2ccccc2)C1=O	i	-11.1	-10.5*	i	-11.8*	55.5%*	i	i	109.7*	i
CC(C)(C)n1nnnc1C(c1cccs1)N1CCCC2(CCCCC2)C1 (centres undefined)	i	-5.2	-9.13*	i	-17.1*	40.0%*	i	39.5%*	125.3*	0.13*
COn1c(SCc2cccc(Cl)c2)nc2ccccc2c1=O	i	-2.1	-10.9*	i	-9.66*	50.0%*	i	i	84.0*	i
CC1CCN(c2ccccc2NC(=O)c2ccc(Br)o2)CC1	i	-10.1	-9.02*	i	-7.98*	x	x	x	125.7*	0.153*
COc1ccc(/C=N/Nc2cc(C)nc3ccc(OC)cc23)c(OC)c1	14*	-24.4	-13.6*	i	-16.4*	i	i	38.0%*	151.0*	0.109*
O=C(CN1CCN(c2ccccc2)CC1)NC(=O)NCc1ccco1	i	-11.3	i	i	i	x	x	x	x	x
Clc1cccc(-c2nnc(SC/C=C/c3ccccc3)n2Cc2ccco2)c1	i	-12.7	-11.8*	i	-15*	44.5%*	74.0%*	38.5%*	109.7*	0.153*
CCOC(=O)c1c(S(=O)(=O)Nc2ccc(F)cc2C)c(C)n(C)c1C	i	-1.4	-9.49*	i	-14.1*	64.5%*	i	25.5%*	116.0*	i
CC/C(=N/N=C(/CC)c1ccc(O)cc1)c1ccc(O)cc1	i	-3.6	-9.62*	i	-15.2*	55.5%*	i	30.5%*	92.0*	i
COc1ccc(-c2oc(NC(=O)CCl)c(C#N)c2-c2ccc(OC)cc2)cc1	i	-3.4	i	i	i	x	x	x	x	x
